# Measurements collected from several papers.
# Compare with care: the assays were run in different laboratories.
Structure (SMILES),tested on,test,test system,setting,quantity,result
COc1cc(C#CC(=O)C(C)C)ccc1O,Pseudomonas aeruginosa,"microbial growth, absorbance",,"10 µM, 24 h",activity vs control,94%
C[C@H](NC(=O)CO/N=c1\cc2n(-c3ccc(Cl)cc3)c3ccccc3nc-2cc1Nc1ccc(Cl)cc1)C(=O)OC(C)(C)C,Mycobacteroides abscessus,microbial growth,,clinical isolate,MIC,> 30 µM
O=C1CC[C@H](N2Cc3cc(N4CCN(CC5CCN(c6ccc([C@@H]7c8ccc(O)cc8CC[C@@H]7c7ccccc7)cc6)CC5)CC4)ccc3C2=O)C(=O)N1,T47D,"cell growth or viability, ATP luminescence",,5 days,GI50,0.0045 µM
CN(C)c1cc(NC(=O)Cc2cccnc2)c(O)c2c1C[C@H]1C[C@H]3[C@H](N(C)C)C(O)=C(C(N)=O)C(=O)[C@@]3(O)C(O)=C1C2=O,Mycobacteroides abscessus,"microbial growth, resazurin",ATCC19977,,IC50,1.29 µg/mL
COc1cc(C#CC(=O)C2CCCCC2)ccc1O,Pseudomonas aeruginosa,"microbial growth, absorbance",,"10 µM, 24 h",activity vs control,81%
Clc1ccc(Nc2cc3nc4ccccc4n(-c4ccc(Cl)cc4)c-3c/c2=N\OCc2ccccc2)cc1,Mycobacteroides abscessus,microbial growth,,clinical isolate,MIC,> 30 µM
O=C(NO)c1ccc(CNc2nc3cccc(-c4ccc5c(c4)OCO5)n3n2)cc1,DU-145,"cell growth or viability, SRB",,,GI50,0.47 µM
CN(C)c1cc(NC(=O)Cc2ccncc2)c(O)c2c1C[C@H]1C[C@H]3[C@H](N(C)C)C(O)=C(C(N)=O)C(=O)[C@@]3(O)C(O)=C1C2=O,Mycobacteroides abscessus,"microbial growth, resazurin",ATCC19977,,IC50,0.57 µg/mL
Cc1cccc(C(=O)C#Cc2ccc(F)c(F)c2)c1,Pseudomonas aeruginosa,"microbial growth, absorbance",,"100 µM, 24 h",activity vs control,100%
O=C(CO/N=c1\cc2n(-c3ccc(Cl)cc3)c3ccccc3nc-2cc1Nc1ccc(Cl)cc1)NCc1ccc2c(c1)CCO2,Mycobacteroides abscessus,microbial growth,,clinical isolate,MIC,> 30 µM
CN(C)c1cc(NC(=O)Cc2ccn(C)n2)c(O)c2c1C[C@H]1C[C@H]3[C@H](N(C)C)C(O)=C(C(N)=O)C(=O)[C@@]3(O)C(O)=C1C2=O,Mycobacteroides abscessus,"microbial growth, resazurin",ATCC19977,,IC50,0.86 µg/mL
O=C(C#Cc1ccc(F)c(F)c1)c1ccc(Cl)cc1,Pseudomonas aeruginosa,"microbial growth, absorbance",,"100 µM, 24 h",activity vs control,96%
O=C(CO/N=c1\cc2n(-c3ccc(Cl)cc3)c3ccccc3nc-2cc1Nc1ccc(Cl)cc1)NCc1ccc(C(F)(F)F)cc1,Mycobacteroides abscessus,microbial growth,,clinical isolate,MIC,> 30 µM
CCCCC[C@H](O)CC(=O)CCc1ccc(O)c(OC)c1,Pseudomonas aeruginosa,"microbial growth, absorbance",,"10 µM, 24 h",activity vs control,99%
CN(C)c1cc(NC(=O)CCc2cccnc2)c(O)c2c1C[C@H]1C[C@H]3[C@H](N(C)C)C(O)=C(C(N)=O)C(=O)[C@@]3(O)C(O)=C1C2=O,Mycobacteroides abscessus,"microbial growth, resazurin",ATCC19977,,IC50,5.63 µg/mL
O=C(O)CO/N=c1\cc2n(-c3ccc(Cl)cc3)c3ccccc3nc-2cc1Nc1ccc(Cl)cc1,Mycobacteroides abscessus,microbial growth,,clinical isolate,MIC,> 30 µM
Cc1ccccc1C(=O)C#Cc1ccc(F)c(F)c1,Pseudomonas aeruginosa,"microbial growth, absorbance",,"10 µM, 24 h",activity vs control,101%
CN(C)c1cc(CNCC(C)(C)C)c(O)c2c1C[C@H]1C[C@H]3[C@H](N(C)C)C(O)=C(C(N)=O)C(=O)[C@@]3(O)C(O)=C1C2=O,Mycobacteroides abscessus,"microbial growth, resazurin",ATCC19977,,IC50,< 1 µg/mL
COc1cc(C#CC(=O)c2cccc(Cl)c2)ccc1O,Pseudomonas aeruginosa,"microbial growth, absorbance",,"10 µM, 24 h",activity vs control,102%
C=CC(=O)NC1CCN(c2ncc3ncnc(Nc4ccc(Oc5ccc6c(c5)ncn6C)c(C)c4)c3n2)CC1,SW837,cell growth or viability,,,EC50,21500 µM
CN(C)c1cc(NC(=O)Cc2ccccn2)c(O)c2c1C[C@H]1C[C@H]3[C@H](N(C)C)C(O)=C(C(N)=O)C(=O)[C@@]3(O)C(O)=C1C2=O,Mycobacteroides abscessus,"microbial growth, resazurin",ATCC19977,,IC50,0.67 µg/mL
C=C(F)C(=O)N1CCN(c2nc(OC[C@@H]3CCCN3C)nc3c2CCN(c2cccc4cccc(Cl)c24)C3)C[C@@H]1CC#N,SW837,"cell growth or viability, ATP luminescence",,3D culture,IC50,0.00577 µM
